Experimental data as given in ChEMBL document CHEMBL4622983, “Structure-Activity Relationship Studies of α-Ketoamides as Inhibitors of the Phospholipase A and Acyltransferase Enzyme Family” (J Med Chem, 2020).
Activity calls are given as the source filed them. The calls are words filed in the database; no cut-off is given here.

Experiments:
[1] = target: T1, Phospholipase A and acyltransferase 2 (Homo sapiens, UniProt Q9NWW9); experiment: Inhibition of full-length C-terminal FLAG-tagged human PLAAT2 expressed in HEK293T cell lysate preincubated for 30 mins followed by MB064 addition and measured after 20 mins by SDS-PAGE based ABPP analysis; format: cell-free, HEK-293T
T1 sequence (Q9NWW9 whole entry): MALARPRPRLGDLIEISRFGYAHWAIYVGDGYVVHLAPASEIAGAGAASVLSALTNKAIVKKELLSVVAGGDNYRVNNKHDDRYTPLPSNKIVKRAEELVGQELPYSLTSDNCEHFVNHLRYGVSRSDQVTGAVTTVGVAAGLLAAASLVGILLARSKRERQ
Outline: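 Dose–response competitive ABPP on cytosol only, from HEK293T overexpressing FLAG-tagged PLAAT. Inhibitor 30 min rt, then MB064 20 min rt. PLAAT2 0.25 μg/μL with 250 nM probe; PLAAT3 0.5 μg/μL with 250 nM; PLAAT4 and PLAAT5 1 μg/μL with 500 nM. Fluorescence normalized to Coomassie. IC50 from curves, reported as pIC50 ± SEM, n = 3.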

[2] = target: Cannabinoid receptor 2 (Homo sapiens) (UniProt P34972); experiment: Displacement of [3H]CP55940 from human CB2 receptor expressed in CHOK1 cell membranes at 10 uM by liquid scintillation spectrometry analysis; conditions: CHO-K1
Outline: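 [3H]CP55940 displacement at human CB1 or CB2 receptors, single test concentration 10 μM. Result expressed as % radioligand displacement ± SD (N = 2, n = 2).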

[3] = target: Cytosolic phospholipase A2 epsilon (Homo sapiens) (UniProt Q3MJ16); experiment: Inhibition of full length human PLA2G4E assessed as enzyme remaining activity at 10 uM using FP-TAMRA as substrate preincubated for 30 mins followed by substrate addition and measured after 5 mins by SDS-PAGE based ABPP analysis relative to control
Outline: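 hPLA2G4E-overexpressing membrane lysate (1 μg/μL) preincubated with 10 μM inhibitor for 30 min at rt. FP-TAMRA 50 nM added for 5 min at rt. Resolved on 8% SDS-PAGE, fluorescence normalized to Coomassie. Reported as % remaining activity ± SD, n = 3.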

[4] = target: Diacylglycerol lipase-alpha (Mus musculus) (UniProt Q6WQJ1); experiment: Inhibition of mouse brain membrane DAGLalpha assessed as enzyme remaining activity at 10 uM preincubated for 30 mins followed by MB064 or FP-TAMRA addition and measured after 15 mins by SDS-PAGE based ABPP analysis relative to control; format: cell membranes
Outline: (§1)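 Mouse brain membrane proteome (2 μg/μL) preincubated with 10 μM inhibitor for 30 min at rt. Then MB064 250 nM or FP-TAMRA 500 nM for 15 min at rt. Resolved on 10% SDS-PAGE, fluorescence normalized to Coomassie. Reported as % remaining activity ± SD, n = 3.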

[5] = target: Fatty-acid amide hydrolase 1 (Mus musculus) (UniProt O08914); experiment: Inhibition of mouse brain membrane FAAH assessed as enzyme remaining activity at 10 uM preincubated for 30 mins followed by MB064 or FP-TAMRA addition and measured after 15 mins by SDS-PAGE based ABPP analysis relative to control; format: cell membranes; outline: as §1
[6] = target: Monoacylglycerol lipase ABHD6 (Mus musculus) (UniProt Q8R2Y0); experiment: Inhibition of mouse brain membrane ABHD6 assessed as enzyme remaining activity at 10 uM preincubated for 30 mins followed by MB064 or FP-TAMRA addition and measured after 15 mins by SDS-PAGE based ABPP analysis relative to control; format: cell membranes; outline: as §1
[7] = target: T2, Phospholipase A and acyltransferase 2 (Homo sapiens) (UniProt Q9NWW9); experiment: Inhibition of full-length C-terminal FLAG-tagged human PLAAT2 expressed in human U2OS cells assessed as reduction in anandamide level at 10 uM incubated for 4 hrs by LC-MS/MS analysis relative to control; format: cell-based
T2 sequence (whole entry): T1 sequence (Q9NWW9 whole entry)
Outline: (§2)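 U2OS cells transfected with PLAAT2, PLAAT5 or empty vector (PEI, 1:5 plasmid/PEI). At 24 h, switched to serum-free medium with 10 μM compound (0.1% DMSO) or DMSO for 4 h at 37 °C. Pellets extracted with MTBE against deuterated internal standards. NAEs, 2-AG and free fatty acids quantified by LC–MS/MS, normalized to live cell count. Four biological replicates; one-way ANOVA.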

[8] = target: T3, Phospholipase A and acyltransferase 5 (Homo sapiens) (UniProt Q96KN8); experiment: Inhibition of full-length C-terminal FLAG-tagged human PLAAT5 expressed in human U2OS cells assessed as reduction in absolute N-palmitoylethanolamine level at 10 uM incubated for 4 hrs by LC-MS/MS analysis; format: cell-based; outline: as §2
T3 sequence (whole entry): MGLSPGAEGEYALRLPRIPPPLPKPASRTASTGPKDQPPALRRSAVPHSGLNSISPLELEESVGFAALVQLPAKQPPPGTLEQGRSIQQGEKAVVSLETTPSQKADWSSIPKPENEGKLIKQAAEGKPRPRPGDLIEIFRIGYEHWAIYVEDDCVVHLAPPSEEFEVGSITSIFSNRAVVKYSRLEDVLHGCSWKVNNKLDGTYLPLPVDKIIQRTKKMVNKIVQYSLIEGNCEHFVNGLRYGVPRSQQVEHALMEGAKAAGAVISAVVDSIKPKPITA

[9] = target: T2, Phospholipase A and acyltransferase 2 (Homo sapiens); experiment: Inhibition of full-length C-terminal FLAG-tagged human PLAAT2 expressed in human U2OS cells assessed as reduction in absolute N-palmitoleoylethanolamine level at 10 uM incubated for 4 hrs by LC-MS/MS analysis; format: cell-based; outline: as §2
[10] = test system: U2OS; experiment: Downregulation of N-eicosapentaenoylethanolamine level in human U2OS cells at 10 uM after 4 hrs by LC-MS/MS analysis; format: functional, cell-based; outline: as §2
[11] = target: T2, Phospholipase A and acyltransferase 2 (Homo sapiens); experiment: Inhibition of full-length C-terminal FLAG-tagged human PLAAT2 expressed in human U2OS cells assessed as reduction in arachidonic acid level at 10 uM incubated for 4 hrs by LC-MS/MS analysis; format: cell-based; outline: as §2
[12] = test system: U2OS; experiment: Inhibition of serine hydrolase in human U2OS cell membrane fraction at 10 uM preincubated for 30 mins followed by MB064 addition and measured after 15 mins by SDS-PAGE based competitive ABPP analysis
Outline: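 U2OS cytosol or membrane lysate at 2.5 μg/μL, pretreated with inhibitor or DMSO vehicle for 30 min at rt. Probe then added for 15 min at rt: MB064 at 2 μM or FP-TAMRA at 500 nM. Samples denatured in Laemmli buffer and resolved by SDS-PAGE. In-gel fluorescence scanned at Cy3/Cy5 settings and normalized to Coomassie staining.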

[13] = target: Cytosolic phospholipase A2 beta (Homo sapiens) (UniProt P0C869); experiment: Inhibition of human PLA2G4B expressed in HEK293T cell lysates at 10 uM preincubated for 30 mins followed by FP-TAMRA addition and measured after 20 mins by SDS-PAGE based competitive ABPP analysis; format: cell-free; conditions: HEK-293T
Outline: (§3)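 hPLA2G4B, C or D-overexpressing membrane lysate (1 μg/μL) preincubated with inhibitor for 30 min at rt. FP-TAMRA 500 nM added for 20 min at rt. In-gel fluorescence after SDS-PAGE, normalized to Coomassie.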

[14] = target: Cytosolic phospholipase A2 delta (Homo sapiens) (UniProt Q86XP0); experiment: Inhibition of human PLA2G4D expressed in HEK293T cell lysates at 10 uM preincubated for 30 mins followed by FP-TAMRA addition and measured after 20 mins by SDS-PAGE based competitive ABPP analysis; format: cell-free; conditions: HEK-293T; outline: as §3
Chain of Cytosolic phospholipase A2 delta (Homo sapiens) (Q86XP0 whole entry): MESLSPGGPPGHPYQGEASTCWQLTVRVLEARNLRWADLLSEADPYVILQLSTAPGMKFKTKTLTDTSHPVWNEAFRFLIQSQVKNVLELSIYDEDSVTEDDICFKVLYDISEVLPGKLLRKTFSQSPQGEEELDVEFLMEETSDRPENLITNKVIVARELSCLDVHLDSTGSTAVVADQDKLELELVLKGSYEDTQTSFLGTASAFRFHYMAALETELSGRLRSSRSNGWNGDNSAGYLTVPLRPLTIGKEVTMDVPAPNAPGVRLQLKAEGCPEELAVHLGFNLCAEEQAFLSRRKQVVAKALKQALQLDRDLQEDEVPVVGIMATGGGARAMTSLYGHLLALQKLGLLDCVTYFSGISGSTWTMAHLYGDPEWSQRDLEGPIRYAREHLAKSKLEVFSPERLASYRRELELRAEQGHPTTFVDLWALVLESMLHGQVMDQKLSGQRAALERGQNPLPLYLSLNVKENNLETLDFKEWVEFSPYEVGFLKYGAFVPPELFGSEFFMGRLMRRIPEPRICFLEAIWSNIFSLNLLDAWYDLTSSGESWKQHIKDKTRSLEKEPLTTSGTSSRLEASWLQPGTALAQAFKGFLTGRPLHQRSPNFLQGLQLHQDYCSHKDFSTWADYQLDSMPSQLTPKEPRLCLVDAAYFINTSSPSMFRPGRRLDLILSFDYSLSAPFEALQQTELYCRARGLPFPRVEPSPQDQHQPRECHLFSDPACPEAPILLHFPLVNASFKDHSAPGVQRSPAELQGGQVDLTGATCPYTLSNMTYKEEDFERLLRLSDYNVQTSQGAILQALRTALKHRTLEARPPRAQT

Chain of Fatty-acid amide hydrolase 1 (Mus musculus) (O08914 whole entry): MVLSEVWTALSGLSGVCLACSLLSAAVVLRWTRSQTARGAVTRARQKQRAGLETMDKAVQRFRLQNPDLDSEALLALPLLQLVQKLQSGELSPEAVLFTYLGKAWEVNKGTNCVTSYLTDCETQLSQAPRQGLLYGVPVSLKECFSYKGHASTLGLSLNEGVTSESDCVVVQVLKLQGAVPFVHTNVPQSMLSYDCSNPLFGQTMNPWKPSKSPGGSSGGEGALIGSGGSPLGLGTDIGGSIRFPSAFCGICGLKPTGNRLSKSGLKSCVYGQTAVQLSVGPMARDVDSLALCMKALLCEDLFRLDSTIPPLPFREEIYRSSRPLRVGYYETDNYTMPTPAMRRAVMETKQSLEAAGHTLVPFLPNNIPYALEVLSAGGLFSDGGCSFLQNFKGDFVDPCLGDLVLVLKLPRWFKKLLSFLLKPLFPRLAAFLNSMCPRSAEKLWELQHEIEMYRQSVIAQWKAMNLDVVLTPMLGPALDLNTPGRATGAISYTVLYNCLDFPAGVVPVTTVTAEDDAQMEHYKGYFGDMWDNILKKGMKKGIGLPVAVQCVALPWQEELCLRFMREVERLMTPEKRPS
Chain of Cytosolic phospholipase A2 epsilon (Homo sapiens) (Q3MJ16 whole entry): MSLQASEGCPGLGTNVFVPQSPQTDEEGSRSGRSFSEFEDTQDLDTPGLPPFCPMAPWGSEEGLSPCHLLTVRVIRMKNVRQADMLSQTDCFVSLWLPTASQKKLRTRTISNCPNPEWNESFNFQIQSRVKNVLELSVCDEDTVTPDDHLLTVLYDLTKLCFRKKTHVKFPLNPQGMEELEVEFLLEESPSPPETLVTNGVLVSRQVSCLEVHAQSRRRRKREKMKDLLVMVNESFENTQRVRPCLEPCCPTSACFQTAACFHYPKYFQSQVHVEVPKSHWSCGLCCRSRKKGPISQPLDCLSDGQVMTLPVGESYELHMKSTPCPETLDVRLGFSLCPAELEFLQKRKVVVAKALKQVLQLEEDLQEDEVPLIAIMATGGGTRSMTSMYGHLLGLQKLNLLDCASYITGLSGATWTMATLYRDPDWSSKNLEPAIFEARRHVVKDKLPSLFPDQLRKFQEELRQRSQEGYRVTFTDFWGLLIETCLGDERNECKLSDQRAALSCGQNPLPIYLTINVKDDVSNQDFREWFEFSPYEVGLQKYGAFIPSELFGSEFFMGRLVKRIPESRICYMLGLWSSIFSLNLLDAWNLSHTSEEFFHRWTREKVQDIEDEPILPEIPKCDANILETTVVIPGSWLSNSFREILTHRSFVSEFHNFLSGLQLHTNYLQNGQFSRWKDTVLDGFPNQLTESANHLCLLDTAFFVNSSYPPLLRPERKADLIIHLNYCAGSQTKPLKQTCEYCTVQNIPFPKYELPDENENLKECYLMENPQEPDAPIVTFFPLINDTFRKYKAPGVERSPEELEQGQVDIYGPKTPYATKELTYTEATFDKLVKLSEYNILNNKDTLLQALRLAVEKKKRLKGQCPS
Chain of Diacylglycerol lipase-alpha (Mus musculus) (Q6WQJ1 whole entry): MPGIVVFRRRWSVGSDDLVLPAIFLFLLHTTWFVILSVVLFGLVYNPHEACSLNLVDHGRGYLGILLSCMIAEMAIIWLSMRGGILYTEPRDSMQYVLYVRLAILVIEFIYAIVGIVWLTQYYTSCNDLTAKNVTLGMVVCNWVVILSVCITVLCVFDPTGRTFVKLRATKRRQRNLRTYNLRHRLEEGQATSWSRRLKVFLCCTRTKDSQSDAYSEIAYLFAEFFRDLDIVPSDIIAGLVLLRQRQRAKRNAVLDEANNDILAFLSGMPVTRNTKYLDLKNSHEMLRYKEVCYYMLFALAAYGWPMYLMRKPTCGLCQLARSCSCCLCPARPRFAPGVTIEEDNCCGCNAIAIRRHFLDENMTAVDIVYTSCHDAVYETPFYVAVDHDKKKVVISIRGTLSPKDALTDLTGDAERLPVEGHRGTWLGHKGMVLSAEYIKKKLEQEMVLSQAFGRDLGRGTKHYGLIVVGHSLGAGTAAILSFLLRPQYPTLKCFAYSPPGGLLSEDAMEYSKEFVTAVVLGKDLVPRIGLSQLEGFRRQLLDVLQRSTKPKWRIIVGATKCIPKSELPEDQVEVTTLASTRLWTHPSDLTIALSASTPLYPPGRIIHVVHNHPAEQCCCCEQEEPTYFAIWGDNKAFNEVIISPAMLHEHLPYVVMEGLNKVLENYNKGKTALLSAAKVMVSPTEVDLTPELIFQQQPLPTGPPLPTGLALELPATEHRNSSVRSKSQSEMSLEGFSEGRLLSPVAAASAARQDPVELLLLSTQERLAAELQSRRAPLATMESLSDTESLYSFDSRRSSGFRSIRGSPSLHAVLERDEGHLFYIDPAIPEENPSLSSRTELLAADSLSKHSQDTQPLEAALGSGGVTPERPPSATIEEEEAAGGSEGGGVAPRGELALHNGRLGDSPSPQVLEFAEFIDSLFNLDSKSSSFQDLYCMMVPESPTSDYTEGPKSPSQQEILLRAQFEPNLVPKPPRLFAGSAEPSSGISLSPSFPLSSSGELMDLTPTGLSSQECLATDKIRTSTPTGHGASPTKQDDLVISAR
Chain of Monoacylglycerol lipase ABHD6 (Mus musculus) (Q8R2Y0 whole entry): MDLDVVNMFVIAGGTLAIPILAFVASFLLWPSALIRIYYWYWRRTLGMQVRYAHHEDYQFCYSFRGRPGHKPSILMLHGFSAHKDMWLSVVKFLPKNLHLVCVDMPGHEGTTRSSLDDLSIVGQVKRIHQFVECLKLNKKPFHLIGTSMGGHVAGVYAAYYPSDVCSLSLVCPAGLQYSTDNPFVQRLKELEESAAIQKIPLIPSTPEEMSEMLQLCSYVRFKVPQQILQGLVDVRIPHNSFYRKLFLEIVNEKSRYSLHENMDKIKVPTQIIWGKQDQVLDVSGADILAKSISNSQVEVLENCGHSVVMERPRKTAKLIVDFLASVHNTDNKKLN
Chain of Cytosolic phospholipase A2 beta (Homo sapiens) (P0C869 whole entry): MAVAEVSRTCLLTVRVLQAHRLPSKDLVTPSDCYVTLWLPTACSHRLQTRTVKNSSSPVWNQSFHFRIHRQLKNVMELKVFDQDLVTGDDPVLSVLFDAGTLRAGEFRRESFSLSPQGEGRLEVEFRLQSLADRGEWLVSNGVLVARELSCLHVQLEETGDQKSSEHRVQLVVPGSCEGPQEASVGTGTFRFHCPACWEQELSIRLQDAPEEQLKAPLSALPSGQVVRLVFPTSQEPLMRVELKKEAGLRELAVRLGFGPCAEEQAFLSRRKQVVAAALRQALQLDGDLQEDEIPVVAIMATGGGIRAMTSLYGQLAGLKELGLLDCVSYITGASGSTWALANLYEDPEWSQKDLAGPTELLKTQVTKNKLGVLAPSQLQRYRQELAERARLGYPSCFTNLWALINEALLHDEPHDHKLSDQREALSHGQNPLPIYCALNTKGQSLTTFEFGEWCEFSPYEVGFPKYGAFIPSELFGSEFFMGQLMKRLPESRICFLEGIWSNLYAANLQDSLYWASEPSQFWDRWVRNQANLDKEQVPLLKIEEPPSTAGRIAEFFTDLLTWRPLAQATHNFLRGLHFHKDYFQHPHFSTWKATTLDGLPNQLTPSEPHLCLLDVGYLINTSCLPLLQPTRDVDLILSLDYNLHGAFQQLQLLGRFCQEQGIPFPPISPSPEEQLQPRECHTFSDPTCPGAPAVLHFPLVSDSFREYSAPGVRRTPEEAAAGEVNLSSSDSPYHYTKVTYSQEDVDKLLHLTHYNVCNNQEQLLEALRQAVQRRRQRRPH
Chain of Cannabinoid receptor 2 (Homo sapiens) (P34972 whole entry): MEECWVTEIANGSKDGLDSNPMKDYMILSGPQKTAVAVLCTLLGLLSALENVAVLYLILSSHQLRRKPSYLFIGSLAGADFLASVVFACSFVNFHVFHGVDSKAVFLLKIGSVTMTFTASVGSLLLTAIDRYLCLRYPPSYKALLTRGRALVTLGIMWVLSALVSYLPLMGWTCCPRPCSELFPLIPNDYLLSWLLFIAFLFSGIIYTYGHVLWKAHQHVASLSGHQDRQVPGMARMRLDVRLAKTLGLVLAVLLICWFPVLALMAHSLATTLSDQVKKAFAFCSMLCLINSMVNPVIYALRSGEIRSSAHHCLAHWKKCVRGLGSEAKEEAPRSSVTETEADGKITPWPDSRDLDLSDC

- IC50 [1]: 50.1 nM
- Activity [2]: 32%
- Activity [3]: 95%
- Activity [4]: 97%
- Activity [5]: 108%
- Activity [6]: 92%
- fold change (FC) [7]: 2
- inhibition [8]: Active
- inhibition [9]: Active
- inhibition [11]: inactive
- inhibition [13]: inactive
- inhibition [14]: inactive
SMILES: O=C(CCCc1ccccc1)C(=O)NCCc1ccc(Oc2ccccc2)cc1
- inhibition [10]: inactive
- inhibition [12]: inactive
